Reference: ChEMBL document CHEMBL3627690, “Scaffold-Hopping and Structure-Based Discovery of Potent, Selective, And Brain Penetrant N-(1H-Pyrazol-3-yl)pyridin-2-amine Inhibitors of Dual Leucine Zipper Kinase (DLK, MAP3K12)” (J Med Chem, 2015)
pIC50: −log10 of the molar value. Active and inactive are the calls of the source. The calls are words filed in the database; no cut-off is given here.

Legend:
human MDR1 = experiment: Efflux ratio of permeability across basolateral to apical over apical to basolateral side in MDCK cells transfected with human MDR1 at 5 uM by LC-MS/MS analysis; conditions: dog
[1] = Ratio of unbound AUC in brain to plasma of […] rat at 0.4 or 1 mg/kg, iv and 1 or 5 mg/kg, po; type: ADME, organism-based
In short: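 Rat PK: iv dosing at 0.4 or 1 mg/kg as a 60% PEG solution and oral dosing at 1 or 5 mg/kg as an aqueous suspension in 1% methylcellulose. The ratio is unbound brain AUC over unbound plasma AUC. Unbound clearance was taken as CL/fu, where fu is the fraction unbound in plasma.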

[2] = Oral bioavailability in […] rat at 1 or 5 mg/kg; type: ADME, organism-based; conditions: in vivo
In short: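 Rat PK: iv dosing at 0.4 or 1 mg/kg as a 60% PEG solution, po dosing at 1 or 5 mg/kg as an aqueous suspension with 1% methylcellulose.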

[3] = target: T1, Mitogen-activated protein kinase kinase kinase 12 (Homo sapiens) (UniProt Q12852); experiment: Inhibition of Flag DLK (unknown origin) transfected in HEK293 cells assessed as reduction of phosphorylation of MKK7 at 0.1 to 10 uM incubated for 5 hrs measured by Western blot analysis; type: cell-based
T1 sequence (whole entry): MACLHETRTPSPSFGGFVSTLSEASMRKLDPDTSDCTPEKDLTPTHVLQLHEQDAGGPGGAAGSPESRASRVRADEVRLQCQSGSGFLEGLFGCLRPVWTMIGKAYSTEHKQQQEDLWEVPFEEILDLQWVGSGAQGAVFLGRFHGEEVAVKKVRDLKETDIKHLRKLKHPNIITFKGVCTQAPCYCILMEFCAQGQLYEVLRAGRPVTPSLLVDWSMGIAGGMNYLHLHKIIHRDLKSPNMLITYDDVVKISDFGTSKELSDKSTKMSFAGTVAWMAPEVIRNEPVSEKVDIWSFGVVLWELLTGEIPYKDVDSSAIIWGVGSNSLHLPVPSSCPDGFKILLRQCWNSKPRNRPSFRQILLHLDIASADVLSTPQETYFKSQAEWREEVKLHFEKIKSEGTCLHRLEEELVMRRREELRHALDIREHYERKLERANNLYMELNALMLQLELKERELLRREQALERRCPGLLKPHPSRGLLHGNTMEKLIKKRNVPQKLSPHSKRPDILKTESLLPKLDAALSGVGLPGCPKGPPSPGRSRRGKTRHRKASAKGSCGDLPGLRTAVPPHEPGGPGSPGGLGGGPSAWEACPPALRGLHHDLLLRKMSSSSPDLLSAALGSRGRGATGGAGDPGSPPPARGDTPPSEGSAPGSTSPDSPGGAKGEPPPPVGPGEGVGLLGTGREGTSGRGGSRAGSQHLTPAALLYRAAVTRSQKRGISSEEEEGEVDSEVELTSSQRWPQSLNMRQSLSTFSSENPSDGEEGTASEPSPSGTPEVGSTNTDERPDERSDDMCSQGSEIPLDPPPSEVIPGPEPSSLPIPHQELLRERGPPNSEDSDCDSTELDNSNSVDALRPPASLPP
In short: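 HEK293 cells were transfected with Flag-tagged DLK, with kinase-dead DLK K152A as comparator, 24 h before compound addition. Cells were then exposed to compound for 5 h. Phospho-MKK4, phospho-MKK7, phospho-JNK and phospho-c-Jun were probed.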

[4] = target: Serine/threonine-protein kinase MARK2 (Homo sapiens) (UniProt Q7KZI7); experiment: Inhibition of MARK2 (unknown origin) at 1 uM by FRET method
In short: (§1)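 SelectScreen panel of 58 kinases, each tested at a single 1 µM compound concentration. Read-out was Z′-LYTE FRET of labeled peptide phosphorylation, run by the vendor's protocols, reported as percent inhibition.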

[5] = target: Dual specificity mitogen-activated protein kinase kinase 1 (Homo sapiens) (UniProt Q02750); experiment: Inhibition of MEK1 (unknown origin) at 1 uM by FRET method; in short: as §1
[6] = target: Serine/threonine-protein kinase pim-1 (Homo sapiens) (UniProt P11309); experiment: Inhibition of PIM1 (unknown origin) at 1 uM by FRET method
In short: (§2)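 Single-point screen at 1 uM against a panel of 58 representative kinases. Readout was labeled-peptide phosphorylation by FRET (Z′-LYTE), using the vendor's protocols.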

[7] = target: Serine/threonine-protein kinase PLK1 (Homo sapiens) (UniProt P53350); experiment: Inhibition of PLK1 (unknown origin) at 1 uM by FRET method; in short: as §2
[8] = target: Rho-associated protein kinase 1 (Homo sapiens) (UniProt Q13464); experiment: Inhibition of ROCK1 (unknown origin) at 1 uM by FRET method; in short: as §2
[9] = target: Ribosomal protein S6 kinase alpha-3 (Homo sapiens) (UniProt P51812); experiment: Inhibition of Rsk2 (unknown origin) at 1 uM by FRET method; in short: as §2
[10] = target: Serine/threonine-protein kinase Chk1 (Homo sapiens) (UniProt O14757); experiment: Inhibition of CHK1 (unknown origin) at 1 uM by FRET method; in short: as §1
[11] = target: Myotonin-protein kinase (Homo sapiens) (UniProt Q09013); experiment: Inhibition of DMPK (unknown origin) at 1 uM by FRET method; in short: as §1
[12] = target: Ephrin type-A receptor 2 (Homo sapiens) (UniProt P29317); experiment: Inhibition of EphA2 (unknown origin) at 1 uM by FRET method; in short: as §1
[13] = target: Fibroblast growth factor receptor 1 (Homo sapiens) (UniProt P11362); experiment: Inhibition of FGFR1 (unknown origin) at 1 uM by FRET method; in short: as §1
[14] = target: Insulin-like growth factor 1 receptor (Homo sapiens) (UniProt P08069); experiment: Inhibition of IGF1R (unknown origin) at 1 uM by FRET method; in short: as §1
[15] = target: Inhibitor of nuclear factor kappa-B kinase subunit beta (Homo sapiens) (UniProt O14920); experiment: Inhibition of IKKbeta (unknown origin) at 1 uM by FRET method; in short: as §1
[16] = target: Interleukin-1 receptor-associated kinase 4 (Homo sapiens) (UniProt Q9NWZ3); experiment: Inhibition of IRAK4 (unknown origin) at 1 uM by FRET method; in short: as §1
[17] = target: Mitogen-activated protein kinase 8 (Homo sapiens, UniProt P45983); experiment: Inhibition of JNK1alpha1(unknown origin) at 1 uM by FRET method; in short: as §1
[18] = target: T2, Proto-oncogene tyrosine-protein kinase Src (Homo sapiens, UniProt P12931); experiment: Inhibition of Src (unknown origin) by FRET method
In short: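 Biochemical IC50 determination from a 10-point dose-response in an enzymatic Z′-LYTE assay. Labeled-peptide phosphorylation was read by FRET under the vendor's protocols.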

[19] = target: T2, Proto-oncogene tyrosine-protein kinase Src; conditions: 1 uM
[20] = target: Dual specificity mitogen-activated protein kinase kinase 7 (Homo sapiens, UniProt O14733); experiment: Inhibition of MKK7 (unknown origin) using KFMMpTPYVVTR substrate incubated for 1 hr measured by MpTPpYV probe-based fluorescence polarization assay

T2 sequence (P12931 2-536 limits assumed): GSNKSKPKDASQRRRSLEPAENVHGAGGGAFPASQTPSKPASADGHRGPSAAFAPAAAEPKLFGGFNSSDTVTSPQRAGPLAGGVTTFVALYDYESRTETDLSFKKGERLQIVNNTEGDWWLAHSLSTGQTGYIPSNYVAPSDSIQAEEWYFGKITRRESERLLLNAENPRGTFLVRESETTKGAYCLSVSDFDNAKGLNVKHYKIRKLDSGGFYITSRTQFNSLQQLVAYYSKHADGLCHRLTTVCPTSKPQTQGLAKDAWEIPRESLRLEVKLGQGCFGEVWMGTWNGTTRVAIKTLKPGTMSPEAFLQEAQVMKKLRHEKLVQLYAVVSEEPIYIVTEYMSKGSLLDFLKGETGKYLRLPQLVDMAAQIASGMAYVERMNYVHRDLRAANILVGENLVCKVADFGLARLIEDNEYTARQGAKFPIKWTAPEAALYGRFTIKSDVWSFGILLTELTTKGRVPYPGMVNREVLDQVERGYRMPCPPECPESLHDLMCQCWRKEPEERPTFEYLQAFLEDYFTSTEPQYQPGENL
Sequence of Serine/threonine-protein kinase pim-1 (Homo sapiens) (P11309 whole entry, looked up): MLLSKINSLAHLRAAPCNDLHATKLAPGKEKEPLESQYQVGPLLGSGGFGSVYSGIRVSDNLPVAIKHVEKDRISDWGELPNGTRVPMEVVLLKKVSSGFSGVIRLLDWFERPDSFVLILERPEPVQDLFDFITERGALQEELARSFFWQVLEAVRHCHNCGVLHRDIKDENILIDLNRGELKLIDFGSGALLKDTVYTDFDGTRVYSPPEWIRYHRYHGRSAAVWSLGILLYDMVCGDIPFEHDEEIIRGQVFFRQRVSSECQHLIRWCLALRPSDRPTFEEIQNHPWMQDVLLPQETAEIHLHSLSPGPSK
Sequence of Insulin-like growth factor 1 receptor (Homo sapiens) (P08069 31-736 limits assumed): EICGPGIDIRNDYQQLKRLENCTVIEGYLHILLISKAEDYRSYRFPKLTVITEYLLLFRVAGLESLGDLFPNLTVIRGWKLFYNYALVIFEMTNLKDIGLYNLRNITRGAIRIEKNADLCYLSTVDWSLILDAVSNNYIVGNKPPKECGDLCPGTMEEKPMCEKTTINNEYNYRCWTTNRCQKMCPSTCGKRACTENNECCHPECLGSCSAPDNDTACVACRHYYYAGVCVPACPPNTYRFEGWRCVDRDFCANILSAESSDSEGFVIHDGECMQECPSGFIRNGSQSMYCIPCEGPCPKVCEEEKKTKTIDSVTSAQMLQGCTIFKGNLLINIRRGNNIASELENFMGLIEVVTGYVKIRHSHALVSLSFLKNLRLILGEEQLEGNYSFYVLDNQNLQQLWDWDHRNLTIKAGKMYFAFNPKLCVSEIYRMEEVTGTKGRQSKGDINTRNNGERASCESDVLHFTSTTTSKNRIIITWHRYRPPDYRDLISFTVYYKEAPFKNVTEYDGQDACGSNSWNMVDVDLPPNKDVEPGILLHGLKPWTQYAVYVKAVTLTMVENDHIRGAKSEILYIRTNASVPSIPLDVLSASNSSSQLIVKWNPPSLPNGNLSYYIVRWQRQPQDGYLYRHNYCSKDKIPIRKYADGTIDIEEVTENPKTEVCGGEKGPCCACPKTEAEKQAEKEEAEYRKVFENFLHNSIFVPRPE
Sequence of Insulin-like growth factor 1 receptor (Homo sapiens) (P08069 741-1367 limits assumed): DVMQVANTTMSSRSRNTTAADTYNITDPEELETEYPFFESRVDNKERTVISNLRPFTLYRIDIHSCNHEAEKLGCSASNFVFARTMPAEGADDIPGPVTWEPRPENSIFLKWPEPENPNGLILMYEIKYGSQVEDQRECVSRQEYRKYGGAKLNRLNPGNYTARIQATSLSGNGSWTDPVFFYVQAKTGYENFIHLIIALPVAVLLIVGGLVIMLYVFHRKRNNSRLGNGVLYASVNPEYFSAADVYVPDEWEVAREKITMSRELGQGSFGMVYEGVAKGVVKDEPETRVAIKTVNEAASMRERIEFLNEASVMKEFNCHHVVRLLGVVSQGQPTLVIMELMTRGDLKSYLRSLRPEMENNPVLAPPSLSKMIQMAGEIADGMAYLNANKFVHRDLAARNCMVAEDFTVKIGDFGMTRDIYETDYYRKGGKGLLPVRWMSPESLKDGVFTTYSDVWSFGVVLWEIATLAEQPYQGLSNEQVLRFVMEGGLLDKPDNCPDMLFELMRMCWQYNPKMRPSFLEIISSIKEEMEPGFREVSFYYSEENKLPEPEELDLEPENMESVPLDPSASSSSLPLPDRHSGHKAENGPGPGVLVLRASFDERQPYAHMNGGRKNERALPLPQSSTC
Sequence of Ribosomal protein S6 kinase alpha-3 (Homo sapiens) (P51812 whole entry): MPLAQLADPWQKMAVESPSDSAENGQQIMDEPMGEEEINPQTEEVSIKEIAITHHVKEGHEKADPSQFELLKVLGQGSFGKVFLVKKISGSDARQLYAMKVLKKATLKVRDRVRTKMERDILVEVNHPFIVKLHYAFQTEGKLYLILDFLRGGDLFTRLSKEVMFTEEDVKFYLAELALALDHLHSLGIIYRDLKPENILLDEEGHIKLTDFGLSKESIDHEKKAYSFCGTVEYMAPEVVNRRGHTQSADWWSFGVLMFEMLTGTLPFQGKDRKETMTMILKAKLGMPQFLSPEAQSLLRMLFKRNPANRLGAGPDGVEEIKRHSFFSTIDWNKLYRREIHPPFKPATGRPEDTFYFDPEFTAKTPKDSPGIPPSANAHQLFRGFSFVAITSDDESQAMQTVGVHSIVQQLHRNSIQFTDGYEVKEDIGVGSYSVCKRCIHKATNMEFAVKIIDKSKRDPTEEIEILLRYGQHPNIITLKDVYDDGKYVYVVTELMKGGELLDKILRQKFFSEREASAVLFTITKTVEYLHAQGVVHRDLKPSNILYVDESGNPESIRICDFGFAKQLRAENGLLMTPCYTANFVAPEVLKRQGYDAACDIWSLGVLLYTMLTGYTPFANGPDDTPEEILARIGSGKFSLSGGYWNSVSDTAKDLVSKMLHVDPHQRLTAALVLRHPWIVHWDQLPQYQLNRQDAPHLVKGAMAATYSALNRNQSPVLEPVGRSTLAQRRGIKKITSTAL
Sequence of Fibroblast growth factor receptor 1 (Homo sapiens) (P11362 22-822 limits assumed): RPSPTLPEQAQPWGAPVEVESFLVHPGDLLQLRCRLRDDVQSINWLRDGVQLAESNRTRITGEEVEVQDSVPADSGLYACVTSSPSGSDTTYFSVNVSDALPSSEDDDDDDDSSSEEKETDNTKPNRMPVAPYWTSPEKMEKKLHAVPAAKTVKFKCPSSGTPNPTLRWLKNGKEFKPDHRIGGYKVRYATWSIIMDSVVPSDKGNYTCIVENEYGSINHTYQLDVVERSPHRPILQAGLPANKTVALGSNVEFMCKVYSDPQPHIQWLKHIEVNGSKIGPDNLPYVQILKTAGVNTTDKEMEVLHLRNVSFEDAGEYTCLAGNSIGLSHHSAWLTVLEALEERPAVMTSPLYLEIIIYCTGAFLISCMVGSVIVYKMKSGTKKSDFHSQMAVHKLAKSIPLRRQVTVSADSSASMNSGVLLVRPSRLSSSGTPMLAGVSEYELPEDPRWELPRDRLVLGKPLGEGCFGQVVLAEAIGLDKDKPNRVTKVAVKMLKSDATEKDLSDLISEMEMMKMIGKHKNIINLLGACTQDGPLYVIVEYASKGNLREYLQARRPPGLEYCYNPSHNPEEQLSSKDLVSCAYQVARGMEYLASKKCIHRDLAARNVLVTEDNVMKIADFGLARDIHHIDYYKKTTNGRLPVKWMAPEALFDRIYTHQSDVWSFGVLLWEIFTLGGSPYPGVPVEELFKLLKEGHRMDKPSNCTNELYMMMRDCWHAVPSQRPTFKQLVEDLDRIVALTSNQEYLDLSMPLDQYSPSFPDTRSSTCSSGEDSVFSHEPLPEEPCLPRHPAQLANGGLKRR
Sequence of Serine/threonine-protein kinase PLK1 (Homo sapiens) (P53350 whole entry): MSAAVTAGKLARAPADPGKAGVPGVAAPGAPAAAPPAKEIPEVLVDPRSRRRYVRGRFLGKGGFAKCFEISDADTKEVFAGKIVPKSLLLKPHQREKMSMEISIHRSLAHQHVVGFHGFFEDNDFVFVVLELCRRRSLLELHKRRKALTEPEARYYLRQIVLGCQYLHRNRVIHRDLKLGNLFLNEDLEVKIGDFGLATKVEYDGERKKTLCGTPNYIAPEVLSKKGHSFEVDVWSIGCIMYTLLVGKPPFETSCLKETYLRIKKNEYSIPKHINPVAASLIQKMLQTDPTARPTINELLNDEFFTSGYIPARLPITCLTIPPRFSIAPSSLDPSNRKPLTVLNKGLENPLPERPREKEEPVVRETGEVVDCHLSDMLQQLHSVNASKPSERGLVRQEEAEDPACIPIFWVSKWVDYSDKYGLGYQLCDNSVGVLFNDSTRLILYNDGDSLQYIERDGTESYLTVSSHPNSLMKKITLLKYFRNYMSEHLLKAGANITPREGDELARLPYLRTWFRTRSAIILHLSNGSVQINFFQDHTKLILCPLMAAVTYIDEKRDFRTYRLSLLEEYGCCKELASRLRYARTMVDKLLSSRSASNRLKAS
Sequence of Serine/threonine-protein kinase Chk1 (Homo sapiens) (O14757 whole entry): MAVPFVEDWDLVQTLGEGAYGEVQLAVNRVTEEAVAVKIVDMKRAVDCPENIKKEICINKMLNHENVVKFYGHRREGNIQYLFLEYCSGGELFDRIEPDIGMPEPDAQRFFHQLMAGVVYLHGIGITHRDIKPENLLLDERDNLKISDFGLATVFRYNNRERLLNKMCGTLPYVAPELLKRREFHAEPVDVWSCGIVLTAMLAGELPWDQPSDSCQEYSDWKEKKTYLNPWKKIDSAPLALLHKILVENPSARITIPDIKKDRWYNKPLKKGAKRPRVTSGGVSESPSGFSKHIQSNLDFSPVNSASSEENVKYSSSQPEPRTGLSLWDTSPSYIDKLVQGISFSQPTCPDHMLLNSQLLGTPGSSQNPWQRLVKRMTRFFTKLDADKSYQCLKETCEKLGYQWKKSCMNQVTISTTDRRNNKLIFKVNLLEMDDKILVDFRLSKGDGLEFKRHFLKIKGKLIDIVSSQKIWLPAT

- efflux ratio at 5 µM (human MDR1): 1.4
- Kp uu [1]: 0.35
- bioavailability [2]: 58%
- inhibition [3]: Active
- inhibition [4]: 3%
- inhibition [5]: 4%
- inhibition [6]: 6.6%
- inhibition [7]: 7.3%
- inhibition [8]: -3%
- inhibition [9]: 5.7%
- inhibition [10]: -2.3%
- inhibition [11]: 12%
- inhibition [12]: 23%
- inhibition [13]: 0.3%
- inhibition [14]: 37%
- inhibition [15]: 5.4%
- inhibition [16]: 19.5%
- inhibition [17]: 4.5%
- pIC50 [18]: 6.00
- inhibition [19]: 55.4%
- pIC50 [20]: < 5.30
SMILES: N#Cc1ccnc(Nc2cc(C3CCN(C4COC4)CC3)n(C3CCCC3)n2)c1
